Measurements from different studies.
Compare with care: the assays were run in different laboratories.
JAK3: Tyrosine-protein kinase JAK3 (JAK3, Homo sapiens, UniProt P52333)
JAK3 JH1: Tyrosine-protein kinase JAK3, JH1 (JAK3, Homo sapiens, UniProt P52333)

C#Cc1n[nH]c2c(-c3cn([C@@H](C)c4ccccc4)c(=O)[nH]c3=O)cc(F)cc12
inhibition (JAK3; enzyme activity; inhibitor; 0.1 µM): -12.1%

Cn1cc(-c2cc(F)cc(N3CCn4c(cc5c4CCCC5)C3=O)c2CO)cc(Nc2ccc(N3CCN(C4COC4)CC3)cn2)c1=O
inhibition (JAK3; enzyme activity; inhibitor; 0.1 µM): 2%

COc1ncccc1-c1cnn2ccc(N3CCN(C(=O)OC(C)C)CC3)nc12
remaining binding (JAK3; binding; competition with immobilised ligand; 1 µM): 71%

C#Cc1n[nH]c2c(-c3cn(C(C)c4ccccn4)c(=O)[nH]c3=O)cc(F)cc12 (stereo not shown)
inhibition (JAK3; enzyme activity; inhibitor; 1 µM): -4.9%

O=c1[nH]c2ccccc2n1C1CCN(Cc2ccc(-c3[nH]c4cc5ncnc5cc4nc3-c3ccccc3)cc2)CC1
remaining signal (JAK3; cell-free assay; 0.5 µM): 100%

Nc1ncc(-c2nc(N3CCOCC3)nc(N3CCOCC3)n2)c(C(F)F)n1
remaining binding (JAK3 JH1; binding; competition with immobilised ligand; 10 µM): 46%

CC(C)(C)c1cc(C=C(C#N)C#N)cc(Br)c1O
remaining activity (JAK3; enzyme activity; inhibitor; 0.5 µM): 110%

Cn1cc(-c2cccc(N3CCc4c(sc5c4CC(C)(C)C5)C3=O)c2CO)cc(Nc2ccncn2)c1=O
inhibition (JAK3; enzyme activity; inhibitor; 1 µM): -4%

Cc1nn(C)cc1-c1nc2c(N3CCN(Cc4ccc(Cl)cc4)CC3)c(Cl)cnc2[nH]1
remaining binding (JAK3 JH1; binding; competition with immobilised ligand; 1 µM): 0.85%

Cn1cncc1[C@@](O)(COc1ccc(C#N)cc1-c1ccc(OC(F)(F)F)cc1)c1ccc(C#N)cc1
remaining binding (JAK3 JH1; cell-free assay; competition with immobilised ligand; 1 µM): 100%
